RGS16-Gao – modulators of RGS16 binding to Galphao, primary screen, biochemical, human proteins, multiplexed bead flow cytometry | Regulator of G-protein signaling 16 (Homo sapiens) + Guanine nucleotide-binding protein … | bead-based flow cytometry RGS16-Galphao binding, fluorescence; actives lie on both sides | binding response (% of control), % at 10 µM | 220,000 compounds, 0.38% hits | AID 1441, 2008;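 further: Galphao activated by GDP with aluminum fluoride before binding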
ABCG2 block – ABCG2 efflux pump inhibitors, primary screen, multiplex with ABCB1, IgMXP3 cells, flow cytometry; 190,000 compounds, 0.1% hits; JC-1 efflux; Broad substrate specificity ATP-binding cassette transporter ABCG2 (Homo sapiens), Q9UNQ0; inhibition, % at 6.6 µM; AID 1325, 2008;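 active means inhibition above 80%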;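 further: 0% = DMSO and 100% = nicardipine control wells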
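Assay system – ABCG2 IgMXP3 and barcoded ABCB1 CCRF-Adr cell mix · Input – 3 million cells/mL in well · Reagent – JC-1 fluorescent substrate · Compound – single test compound dose, 6.6 µM final · Timing – 10 min exposure at 25 °C with rotation, no wash · Detection – flow cytometry of retained JC-1 fluorescence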
RGS4-Gao reg – modulators of RGS4 binding to Galphao, primary screen, biochemical, multiplexed bead flow cytometry; 220,000 compounds, 0.33% hits; AID 1415, 2008; actives lie on both sides; binding response (% of control), % at 10 µM; in the data active means binding response below about 49% or above about 150%; inactive means in between;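 further: fluorescent Galphao activated with aluminum fluoride binding bead-coupled RGS4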
ABCB1 block – ABCB1 efflux pump inhibitors, primary screen, cell-based, multiplex, flow cytometry, ABCG2 counter-screen; inhibition, % at 6.6 µM; ATP-dependent translocase ABCB1 (Homo sapiens), P08183; 190,000 compounds, 0.067% hits; AID 1326, 2008; CCRF-Adr cells, JC-1 efflux; in the data active means inhibition above about 40%;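 further: 0% = vehicle and 100% = reference inhibitor; higher value means more JC-1 retained so stronger ABCB1 efflux block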
Target sequence (P08183 whole entry, looked up): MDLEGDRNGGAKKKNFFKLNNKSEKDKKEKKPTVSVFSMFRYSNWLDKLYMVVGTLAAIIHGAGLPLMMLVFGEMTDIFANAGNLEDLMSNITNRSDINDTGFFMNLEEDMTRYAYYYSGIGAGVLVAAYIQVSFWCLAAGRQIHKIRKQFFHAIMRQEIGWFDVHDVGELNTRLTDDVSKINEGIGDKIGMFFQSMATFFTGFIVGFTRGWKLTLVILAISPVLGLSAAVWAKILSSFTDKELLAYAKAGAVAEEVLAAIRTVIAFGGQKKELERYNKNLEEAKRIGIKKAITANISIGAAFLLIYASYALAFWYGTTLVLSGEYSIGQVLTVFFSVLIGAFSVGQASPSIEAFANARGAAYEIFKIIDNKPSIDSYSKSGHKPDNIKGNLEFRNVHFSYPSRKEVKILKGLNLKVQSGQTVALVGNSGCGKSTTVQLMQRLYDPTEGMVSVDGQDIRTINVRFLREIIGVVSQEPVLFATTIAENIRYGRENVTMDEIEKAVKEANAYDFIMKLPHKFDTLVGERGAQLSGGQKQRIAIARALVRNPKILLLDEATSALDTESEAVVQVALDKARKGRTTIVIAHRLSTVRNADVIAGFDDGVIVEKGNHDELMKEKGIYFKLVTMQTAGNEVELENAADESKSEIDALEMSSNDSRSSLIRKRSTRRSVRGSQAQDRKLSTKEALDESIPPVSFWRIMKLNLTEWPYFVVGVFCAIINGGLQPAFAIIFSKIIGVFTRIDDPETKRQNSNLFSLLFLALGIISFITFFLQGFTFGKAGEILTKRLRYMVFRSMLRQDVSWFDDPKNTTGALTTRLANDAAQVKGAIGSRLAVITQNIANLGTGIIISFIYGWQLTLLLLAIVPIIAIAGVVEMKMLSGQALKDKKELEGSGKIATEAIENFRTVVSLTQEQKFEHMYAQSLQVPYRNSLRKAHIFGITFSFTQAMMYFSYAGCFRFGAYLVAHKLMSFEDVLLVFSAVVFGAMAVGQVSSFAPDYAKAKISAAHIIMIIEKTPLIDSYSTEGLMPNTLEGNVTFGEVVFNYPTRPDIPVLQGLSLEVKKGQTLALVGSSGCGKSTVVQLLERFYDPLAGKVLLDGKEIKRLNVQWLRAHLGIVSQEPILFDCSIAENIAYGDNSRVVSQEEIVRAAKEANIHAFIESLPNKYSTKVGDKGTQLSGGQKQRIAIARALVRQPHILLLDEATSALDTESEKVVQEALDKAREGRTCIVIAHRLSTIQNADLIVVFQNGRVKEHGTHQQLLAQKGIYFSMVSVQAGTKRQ
RGS8-Gao reg – RGS8-Galphao binding modulators, primary screen, biochemical, multiplexed bead flow cytometry; Guanine nucleotide-binding protein G(o) subunit alpha (Homo sapiens), P09471; actives lie on both sides; response (percent of control binding), % at 10 µM; 220,000 compounds, 0.34% hits; AID 1423, 2008; in the data active means response below about 60% or above about 140%; inactive means in between;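 further: Galphao activated as the GDP aluminium fluoride complex binding bead-coupled RGS8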
RGS7-Gao – RGS7-Galphao binding modulators, primary screen, biochemical, multiplexed bead flow cytometry; Guanine nucleotide-binding protein G(o) subunit alpha (Homo sapiens), P09471; actives lie on both sides; binding response (% of control), % at 10 µM; 220,000 compounds, 0.35% hits; AID 1439, 2008; in the data active means binding response below about 49% or above about 150%; inconclusive means no clear call, values can overlap the other calls; inactive means in between;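 further: fluorescent Galphao held in activated GDP-AlF4 state binding bead-coupled RGS7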
RGS-Gao – modulators of RGS–Galpha-o binding, primary screen, biochemical, multiplexed beads, flow cytometry, RGS4/7/8/16/19. RGS4–Galpha-o binding response, % at 10 µM. 1,600 compounds, 99% hits. multiplexed bead flow cytometry. shares compounds with RGS16-Gao;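 further: fluorescently labeled Galpha-o bound to GDP with aluminium fluoride binding biotinylated RGS beads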
Avidin counter – disruption of biotin probe capture by avidin, counter-screen for RGS protein interaction modulators, biochemical, flow cytometry, bead-based | 1,700 tested, under 10 active | streptavidin beads, fluorescein-biotin binding | inhibition, % at 10 µM | shares compounds with RGS16-Gao;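 active means inhibition above 50%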;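 further: median green fluorescence of gated singlet beads compared with DMSO control wells; 0% = DMSO wells and 100% = complete loss of bead fluorescence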
RGS8-Gao single – RGS8-Galphao binding modulators, confirmation, biochemical, multiplexed bead flow cytometry, single concentration | shares compounds with RGS16-Gao | AID 1836, 2009 | bead-based flow cytometry RGS8-Galphao binding, fluorescence; actives lie on both sides | binding response (% of control), % at 10 µM | 1,700 compounds, 3% hits; in the data active means binding response below about 72% or above about 130%; inactive means in between;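 further: Galphao activated as GDP AlF4 complex before binding bead RGS8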
RGS7-Gao confirm – RGS7-Galphao binding modulators, confirmation, biochemical, multiplexed bead flow cytometry, single concentration | 1,700 compounds, 7.8% hits | bead-based flow cytometry RGS7-Galphao binding; actives lie on both sides | shares compounds with RGS16-Gao | response (percent of control binding), % at 10 µM; in the data active means response below about 75% or above about 130%; inactive means in between;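 further: fluorescent Galphao activated with GDP and aluminum fluoride binding bead-coupled RGS7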
RGS16-Gao conf – modulators of RGS16-Galphao protein binding, confirmation, biochemical, single concentration, multiplexed bead flow cytometry; bead-based flow cytometry; actives lie on both sides; 1,700 compounds, 4% hits; shares compounds with RGS16-Gao; response (% of control binding), % at 10 µM; AID 1838, 2009; in the data active means response below about 74% or above about 130%; inactive means in between;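 further: Galphao activated as the GDP aluminium fluoride complex binding bead-coupled RGS16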
RGS4-Gao confirm – modulators of RGS4-Galphao protein binding, confirmation, biochemical, single concentration, multiplexed bead flow cytometry; AID 1840, 2009; shares compounds with RGS16-Gao; binding response (% of control), % at 10 µM; 1,700 compounds, 4% hits; actives lie on both sides; in the data active means binding response below about 74% or above about 130%; inactive means in between
RGS19-Gao conf – regulators of RGS19-Galphao binding, confirmation, biochemical, single point, multiplexed bead flow cytometry; shares compounds with RGS16-Gao; bead-based flow cytometry RGS19-Galphao binding; actives lie on both sides; response (percent of control binding), % at 10 µM; 1,700 compounds, 5% hits; AID 1841, 2009; in the data active means response below about 50% or above about 160%; inactive means in between;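 further: 100% = no compound control and 0% = blank background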
The depositor's hits bear a star; i = inactive; ? = inconclusive; . = no result shown; [ ] = remark or other dose. The list is not random: actives were taken first. Their share in the collection is about 0.9%. Unless noted, how the calls were made is not given here.

SMILES	RGS16-Gao	ABCG2 block	RGS4-Gao reg	ABCB1 block	RGS8-Gao reg	RGS7-Gao	Avidin counter	RGS8-Gao single	RGS7-Gao confirm	RGS16-Gao conf	RGS4-Gao confirm	RGS19-Gao conf	others
CC(C)CC(C(=O)Nc1ccccc1)N1C(=O)C2C3C=CC(C3)C2C1=O (configuration not stated)	101	16	101	0	102	98	.	.	.	.	.	.
COc1ccc(CNC(=O)CN(Cc2ccccc2)C(=O)c2csnn2)cc1	99	-2	96	-1	98	94	.	.	.	.	.	.
CC(C)c1cccc(C(C)C)c1OCCCCN1CCCC1	.	0	.	0	.	.	1	99	96	99	96	134
COc1ccc(C(F)(F)F)cc1NC(=O)c1nc2nc(C)cc(C(F)F)n2n1	5	2	38*	0	30*	33*	i	99	106	101	103	101
COc1ccc(-c2cc(C3CCN(C(=O)OC(C)(C)C)CC3)[nH]n2)cc1	96	4	100	1	103	96	.	.	.	.	.	.
O=C(Cn1nnc(-c2ccccc2)n1)N/N=C/c1ccco1	95	3	94	1	97	96	.	.	.	.	.	.
Cc1onc(-c2ccccc2Cl)c1C(=O)Nc1nn[nH]n1	-3	0	47*	0	53*	52	0	108	109	110	104	113
Cc1nc2ccc(NC(=O)N(C(C)C)C(C)C)cc2s1	124	-9	98	-4	108	169*[activator]	1	102	102	101	99	104	RGS-Gao=98*
O=C(NNC(=S)Nc1ccccc1)C1CCCCC1	101	-1	100	-1	101	101	.	.	.	.	.	.
Fc1ccc(-n2c(-c3ccc4ccccc4n3)n[nH]c2=S)cc1Cl	95	-6	100	-2	96	?	.	.	.	.	.	.
COC(=O)c1c(-c2ccccc2)c[nH]c1C	99	.	98	.	102	?	.	.	.	.	.	.
CCOc1ccc2c(c1)n(CO)c(=S)n2CO	104	1	112	0	100	176*[activator]	0	91	79	93	90	110	RGS-Gao=112*
NS(=O)(=O)c1cc(C(=O)OCC(=O)c2ccc3c(c2)OCCO3)ccc1Cl	100	10	106	2	102	179*[activator]	0	103	89	101	96	79	RGS-Gao=106*
COc1ccccc1OCCn1c(=O)oc2ccc(C)cc21	104	1	102	1	100	99	.	.	.	.	.	.
Cc1ccc(NC(=S)N(CCCN2CCCC2)Cc2cccn2Cc2ccc(Cl)cc2)cc1Cl	113	7	150	5	117	165*[activator]	1	104	103	97	103	98	RGS-Gao=150*
Cc1sc2nc(CN3CCOCC3)nc(N3CCOCC3)c2c1C	413	1	116	1	143*[activator]	117	0	104	105	103	103	102	RGS-Gao=116*
N#C/C(=C\c1ccc([N+](=O)[O-])o1)c1nc2ccccc2[nH]1	66	26	96	6	89	96	.	.	.	.	.	.
CC(=O)c1ccc(OCCn2cnc3ccccc32)cc1	192*[activator]	9	112	1	120	109	-1	100	101	102	101	109	RGS-Gao=112*
COC(=O)C(C)NC(=O)C(C)NC(=O)OCc1ccccc1 (configuration not stated)	.	0	.	0	.	.	-1	91	87	91	94	87
Cc1ccc(-n2[nH]c(C)c(CCC#N)c2=O)cc1	119	0	108	0	110	106	.	.	.	.	.	.
Nc1cc(=O)[nH]c(SCC(=O)Nc2ccccc2Sc2ccccc2)n1	101	-2	99	-1	103	105	.	.	.	.	.	.
COc1ccc(C2SCC(C(=O)O)N2C(C)=O)cc1 (configuration not stated)	102	6	100	0	101	100	.	.	.	.	.	.
C/C(CC(=O)Nc1ccc(Cl)cc1Cl)=N\NC(=O)c1cnccn1	98	.	100	.	100	?	.	.	.	.	.	.
C/C(=C\C(=O)C(F)(F)F)Nc1ccc(C)cc1	598	7	120	1	166*[activator]	117	0	99	101	97	99	104	RGS-Gao=120*
CCOc1ccc(NC(=O)c2nn(C)cc2Br)cc1	98	8	99	1	97	103	.	.	.	.	.	.
CCOc1ccc(NC(=O)C2CCCN(C)C2)cc1 (configuration not stated)	101	.	100	.	101	?	.	.	.	.	.	.
